# Columns and labels:
# [1] = system: Rattus norvegicus; experiment: Antiinflammatory activity against formalin-induced paw edema in anaesthetized Albino rat acute inflammatory model at 10 mg/kg, po dosed 1 hr before formalin challenge assessed after 1 hr; type: functional
# Outline: (§1)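 Rats in groups of five plus control; test compounds 20 mg/kg po, diclofenac Na 10 mg/kg po, given 1 h before 0.1 mL 2% formalin injected subplantar into left hind paw under light ether anaesthesia. Paw volume by water plethysmometer at 0 and 1, 2, 3, 4 h after formalin; % anti-inflammatory activity versus control; mean ± SE, N = 5.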
# [2] = system: Rattus norvegicus; experiment: Antiinflammatory activity against formalin-induced paw edema in anaesthetized Albino rat acute inflammatory model at 10 mg/kg, po dosed 1 hr before formalin challenge assessed after 2 hrs; type: functional; outline: as §1
# [3] = system: Rattus norvegicus; experiment: Antiinflammatory activity against formalin-induced paw edema in anaesthetized Albino rat acute inflammatory model at 10 mg/kg, po dosed 1 hr before formalin challenge assessed after 3 hrs; type: functional; outline: as §1
# [4] = system: Rattus norvegicus; experiment: Antiinflammatory activity against formalin-induced paw edema in anaesthetized Albino rat acute inflammatory model at 10 mg/kg, po dosed 1 hr before formalin challenge assessed after 4 hrs; type: functional; outline: as §1
# [5] = system: Rattus norvegicus; experiment: Antiinflammatory activity against formalin-induced paw edema in anaesthetized Albino rat sub-acute inflammatory model at 10 mg/kg, po measured on day 1; type: functional
# Outline: (§2)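 Sub-acute paw edema: test compounds 20 mg/kg po daily for 7 days, diclofenac Na 10 mg/kg po; 0.1 mL 2% formalin injected subplantar into left hind paw under light ether anaesthesia on days 1 and 3, 1 h after dosing. Paw volume measured on day 1 and day 8; % anti-inflammatory activity; N = 5 rats.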
# [6] = system: Rattus norvegicus; experiment: Antiinflammatory activity against formalin-induced paw edema in anaesthetized Albino rat sub-acute inflammatory model at 10 mg/kg, po for 7 days measured on day 8; type: functional; outline: as §2
# [7] = system: Rattus norvegicus; experiment: Antiinflammatory activity against turpentine oil-induced granuloma pouch in anaesthetized Albino rat sub-acute inflammatory model at 10 mg/kg, po 1 hr before turpentine oil challenge for 7 days assessed after 8 days; type: functional
# Outline: (§3)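 Dorsal subcutaneous pouch made in ether-anaesthetised rats with 2 mL air, then 0.5 mL turpentine oil. Test compounds 20 mg/kg po, diclofenac Na 10 mg/kg po, started 1 h before turpentine and continued 7 days. Exudate aspirated on day 8 under anaesthesia; volume measured; % inhibition = (Vcontrol − Vtreated)/Vcontrol × 100; N = 5.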
# [8] = system: Rattus norvegicus; experiment: Toxicity in Albino rat assessed as induction of gastric ulceration at 300 mg/kg, po twice a day after 2 hrs; type: organism-based, Stomach; design: dose 300 mg/kg, route oral; conditions: in vivo
# Outline: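 Male albino rats (180–200 g), five per group, fasted 12 h with water ad libitum. Oral dosing at 300 mg/kg; the results text gives two doses at a 2 h interval, while the methods give two equal doses at 0 and 12 h over three days. Controls received 1% gum acacia orally. Rats were killed with ether 6 h after the last dose, and stomachs were inspected grossly for ulceration and hyperemia.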
# [9] = system: Rattus norvegicus; experiment: Analgesic activity in Albino rat assessed as tail withdrawal response at 10 mg/kg, po after 1 hr; type: functional
# Outline: (§4)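 Male albino rats, 120–150 g, groups of five plus untreated control; test compounds 20 mg/kg po, diclofenac Na 10 mg/kg po. Tail immersed in 55 °C water; withdrawal reaction time read 1, 2 and 3 h after dosing; percentage increase in reaction time over basal computed; mean ± SE of five animals.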
# [10] = system: Rattus norvegicus; experiment: Analgesic activity in Albino rat assessed as tail withdrawal response at 10 mg/kg, po after 2 hrs; type: functional; outline: as §4
# [11] = system: Rattus norvegicus; experiment: Analgesic activity in Albino rat assessed as tail withdrawal response at 10 mg/kg, po after 3 hrs; type: functional; outline: as §4
# [12] = system: Rattus norvegicus; experiment: Antiinflammatory activity against formalin-induced paw edema in anaesthetized Albino rat acute inflammatory model at 20 mg/kg, po dosed 1 hr before formalin challenge assessed after 1 hr; type: functional; outline: as §1
# [13] = system: Rattus norvegicus; experiment: Antiinflammatory activity against formalin-induced paw edema in anaesthetized Albino rat acute inflammatory model at 20 mg/kg, po dosed 1 hr before formalin challenge assessed after 2 hrs; type: functional; outline: as §1
# [14] = system: Rattus norvegicus; experiment: Antiinflammatory activity against formalin-induced paw edema in anaesthetized Albino rat acute inflammatory model at 20 mg/kg, po dosed 1 hr before formalin challenge assessed after 3 hrs; type: functional; outline: as §1
# [15] = system: Rattus norvegicus; experiment: Antiinflammatory activity against formalin-induced paw edema in anaesthetized Albino rat acute inflammatory model at 20 mg/kg, po dosed 1 hr before formalin challenge assessed after 4 hrs; type: functional; outline: as §1
# [16] = system: Rattus norvegicus; experiment: Antiinflammatory activity against formalin-induced paw edema in anaesthetized Albino rat sub-acute inflammatory model at 20 mg/kg, po measured on day 1; type: functional; outline: as §2
# [17] = system: Rattus norvegicus; experiment: Antiinflammatory activity against formalin-induced paw edema in anaesthetized Albino rat sub-acute inflammatory model at 20 mg/kg, po for 7 days measured on day 8; type: functional; outline: as §2
# [18] = system: Rattus norvegicus; experiment: Antiinflammatory activity against turpentine oil-induced granuloma pouch in anaesthetized Albino rat sub-acute inflammatory model at 20 mg/kg, po 1 hr before turpentine oil challenge for 7 days assessed after 8 days; type: functional; outline: as §3
# [19] = Acute toxicity in Albino rat after 24 hrs; type: organism-based; conditions: in vivo, read-out: ALD50
# Outline: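 Male rats, 180–200 g, groups of five, fasted 24 h before dosing; compounds given orally in graded doses of 0.1–3.0 g/kg; mortality recorded at each dose level after 24 h to estimate approximate acute lethal dose (ALD50).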
# [20] = system: Rattus norvegicus; experiment: Analgesic activity in Albino rat assessed as tail withdrawal response at 20 mg/kg, po after 1 hr; type: functional; outline: as §4
# [21] = system: Rattus norvegicus; experiment: Analgesic activity in Albino rat assessed as tail withdrawal response at 20 mg/kg, po after 2 hrs; type: functional; outline: as §4
# [22] = system: Rattus norvegicus; experiment: Analgesic activity in Albino rat assessed as tail withdrawal response at 20 mg/kg, po after 3 hrs; type: functional; outline: as §4
# [23] = system: Staphylococcus aureus; experiment: Antimicrobial activity against Staphylococcus aureus ATCC 6538 after 24 hrs by twofold serial dilution method; type: functional; conditions: ATCC 6538, 24 h
# Outline: (§5)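 Broth microdilution in Müller–Hinton broth on compounds with agar-diffusion inhibition zones ≥14 mm (disks with 1 mg/mL in DMSO, 37 °C, 24 h, triplicate).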
# [24] = system: Bacillus subtilis; experiment: Antimicrobial activity against Bacillus subtilis NRRL B-14819 after 24 hrs by twofold serial dilution method; type: functional; outline: as §5
# [25] = system: Micrococcus luteus; experiment: Antimicrobial activity against Micrococcus luteus ATCC 21881 after 24 hrs by twofold serial dilution method; type: functional; conditions: ATCC 21881, 24 h; outline: as §5
# [26] = system: Escherichia coli; experiment: Antimicrobial activity against Escherichia coli ATCC 25922 after 24 hrs by twofold serial dilution method; type: functional; conditions: ATCC 25922, 24 h; outline: as §5
# [27] = system: Pseudomonas aeruginosa; experiment: Antimicrobial activity against Pseudomonas aeruginosa ATCC 27853 after 24 hrs by twofold serial dilution method; type: functional; conditions: ATCC 27853, 24 h; outline: as §5
# [28] = system: Klebsiella pneumoniae; experiment: Antimicrobial activity against Klebsiella pneumoniae clinical isolate after 24 hrs by twofold serial dilution method; type: functional; outline: as §5
Compound,Activity [8],Activity [12],Activity [13],Activity [14],Activity [15],Activity [16],Activity [17],Activity [18],LD50 at 24 h [19],Activity [20],Activity [21],Activity [22],MIC [23],MIC [24],MIC [25],MIC [26],MIC [27],MIC [28],other results
O=C([O-])Cc1ccccc1Nc1c(Cl)cccc1Cl.[Na+] [DICLOFENAC SODIUM],Toxic,,,,,,,,,,,,,,,,,,Activity [1]: 17%; Activity [2]: 40%; Activity [3]: 44%; Activity [4]: 45%; Activity [5]: 40%; Activity [6]: 46%; Activity [7]: 73%; Activity [9]: 26%; Activity [10]: 55%; Activity [11]: 79%
CCOC(=O)/C(C#N)=C1/SC(C(=O)Nc2c(C)n(C)n(-c3ccccc3)c2=O)=C(N)N1c1ccccc1,Non-toxic,30%,26%,38%,29%,29%,31%,53%,> 3000 mg/kg,32%,50%,67%,12.5 µg/mL,12.5 µg/mL,25 µg/mL,50 µg/mL,50 µg/mL,50 µg/mL,
Cc1c(NC(=O)c2sc(=S)n(-c3ccc(Cl)cc3)c2N)c(=O)n(-c2ccccc2)n1C,,,,,,,,,,,,,,100 µg/mL,100 µg/mL,,,,
Cc1c(NC(=O)c2sc(=S)n(-c3ccccc3)c2NC(=S)Nc2ccccc2)c(=O)n(-c2ccccc2)n1C,Non-toxic,30%,37%,41%,40%,40%,39%,65%,> 3000 mg/kg,48%,70%,82%,50 µg/mL,12.5 µg/mL,50 µg/mL,50 µg/mL,50 µg/mL,50 µg/mL,
Cc1c(NC(=O)/C(C#N)=C2\SCC(=O)N2c2ccc(Cl)cc2)c(=O)n(-c2ccccc2)n1C,,,,,,,,,,,,,50 µg/mL,25 µg/mL,12.5 µg/mL,25 µg/mL,50 µg/mL,100 µg/mL,
Cc1c(NC(=O)c2sc(=S)n(-c3ccc(Cl)cc3)c2NC(=S)Nc2ccccc2)c(=O)n(-c2ccccc2)n1C,,,,,,,,,,,,,100 µg/mL,,,,,,
Cc1c(NC(=O)/C(C#N)=C2\SC=C(c3ccc(Cl)cc3)N2c2ccccc2)c(=O)n(-c2ccccc2)n1C,Non-toxic,39%,29%,33%,43%,37%,44%,58%,> 3000 mg/kg,22%,43%,43%,100 µg/mL,,,,,,
Cc1nc2c(sc(=S)n2-c2ccc(Cl)cc2)c(=O)n1-c1c(C)n(C)n(-c2ccccc2)c1=O,,,,,,,,,,,,,,100 µg/mL,100 µg/mL,,,,
Cc1c(NC(=O)CSc2nnc(NC(=S)Nc3ccccc3)s2)c(=O)n(-c2ccccc2)n1C,Non-toxic,26%,31%,21%,26%,23%,20%,19%,> 3000 mg/kg,27%,43%,46%,100 µg/mL,,,,,,
CC1(C)S[C@@H]2[C@H](NC(=O)[C@H](N)c3ccccc3)C(=O)N2[C@H]1C(=O)O.O.O.O [AMPICILLIN TRIHYDRATE],,,,,,,,,,,,,6.25 µg/mL,12.5 µg/mL,12.5 µg/mL,6.25 µg/mL,12.5 µg/mL,12.5 µg/mL,
Cc1c(NC(=O)/C(C#N)=C2\SCC(=O)N2c2ccccc2)c(=O)n(-c2ccccc2)n1C,Non-toxic,13%,31%,23%,19%,29%,17%,53%,> 3000 mg/kg,22%,20%,34%,50 µg/mL,100 µg/mL,100 µg/mL,50 µg/mL,50 µg/mL,50 µg/mL,
CC(=O)Nc1nnc(SCC(=O)Nc2c(C)n(C)n(-c3ccccc3)c2=O)s1,Non-toxic,43%,37%,46%,43%,29%,39%,60%,> 3000 mg/kg,30%,60%,55%,100 µg/mL,,,,,,
Cc1c(NC(=O)CSc2nnc(NC(=S)Nc3ccc(Cl)cc3)s2)c(=O)n(-c2ccccc2)n1C,,,,,,,,,,,,,100 µg/mL,,,,,,
Cc1c(NC(=O)c2sc(=S)n(-c3ccccc3)c2NC(=S)Nc2ccc(Cl)cc2)c(=O)n(-c2ccccc2)n1C,,,,,,,,,,,,,25 µg/mL,12.5 µg/mL,,25 µg/mL,50 µg/mL,50 µg/mL,

# From ChEMBL document CHEMBL1140859, “Design and synthesis of some thiazolyl and thiadiazolyl derivatives of antipyrine as potential non-acidic anti-inflammatory, analgesic and antimicrobial agents” (Bioorg Med Chem, 2009)
